One may read the IC50 as the concentration needed to halve the response being measured.

The test system of series [1] is HEK293. As to the kind of experiment: Induction of apoptosis in human HEK293 cells assessed as apoptotic cells at 15 uM after 48 hrs by propidium iodide staining-based FACS analysis (reference value: 4.88 +/- 0.8%). It counts as functional. In general terms: A flow cytometer gives signals particle by particle.
Series [2] relates to HEK293. The series is described as follows: Induction of cell cycle arrest in human HEK293 cells assessed as accumulation at G2/M phase at 15 uM after 48 hrs by propidium iodide staining-based FACS analysis (reference value: 7.5 +/- 1.0%). The class given is functional.
For series [3], the system named is HEK293. As to the kind of experiment: Induction of cell cycle arrest in human HEK293 cells assessed as accumulation at S phase at 25 uM after 48 hrs by propidium iodide staining-based FACS analysis (reference value: 16.91 +/- 1.0%). It counts as functional.
In series [4] the test system is HEK293. As to the kind of experiment: Induction of cell cycle arrest in human HEK293 cells assessed as accumulation at S phase at 35 uM after 48 hrs by propidium iodide staining-based FACS analysis (reference value: 16.91 +/- 1.0%). It counts as functional.
The target of series [5] is T1, DNA topoisomerase 2-alpha (Homo sapiens, UniProt P11388). As to the kind of experiment: Inhibition of etoposide poisoning activity against human recombinant DNA topoisomerase 2alpha assessed as enhancement of in relaxation of supercoiled plasmid pBR322 DNA at 100 uM after 30 mins by agarose gel electrophoresis.
The target in series [6] is T1, DNA topoisomerase 2-alpha. The series is described as follows: Inhibition of human topoisomerase 2 alpha-mediated relaxation of pRYG plasmid DNA at 100 uM by agarose gel electrophoresis. A digest of the protocol:
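250 ng supercoiled pRYG plasmid, 2–4 units hTopoIIα, 100 μM compound, ATP-containing Tris pH 8 buffer, 20 μL, 37 °C 30 min; SDS/proteinase K stop; 1% agarose in TAE without EtBr, post-stained 0.5 μg/mL EtBr; products quantified densitometrically.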

For series [7], the system named is HEK293. The series is described as follows: Anticlonogenic activity against human HEK293 cells assessed as inhibition of colony formation of cells at 25 uM after 48 hrs by crystal violet staining. The class given is functional, cell-based.
Series [8] relates to HEK293. The series is described as follows: Induction of cell cycle arrest in human HEK293 cells assessed as accumulation at sub-G0 phase after 48 hrs by propidium iodide staining-based FACS analysis. It counts as functional.
Series [9] addresses T1, DNA topoisomerase 2-alpha. As to the kind of experiment: Inhibition of topoisomerase 2 alpha-mediated DNA relaxation activity in human HEK293 cells assessed as increase in supercoiled DNA at 5 to 25 uM […] by agarose gel electrophoresis. It counts as cell-based.
Series [10] concerns HEK293. The series is described as follows: Induction of apoptosis in human HEK293 cells assessed as increase in apoptotic nuclei at 15 uM after 48 hrs by DAPI staining-based fluorescence microscopic analysis. It counts as functional. A digest of the protocol: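 HEK 293 cells exposed 48 h to 0, 15, 25 or 35 μM, nuclei stained with DAPI and apoptotic nuclei counted by fluorescence imaging; three replicates.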

In series [11] the test system is HEK293. As to the kind of experiment: Anticlonogenic activity against human HEK293 cells assessed as inhibition of colony formation of cells at 20 to 100 uM after 48 hrs by crystal violet staining. It counts as functional, cell-based. Summed up:
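Clonogenic survival in HEK 293 and Vero cells, 48 h exposure at graded concentrations; % survival plotted; mean ± SD of three independent experiments. Cells grown in DMEM with 10% FBS and 1% antibiotic at 37 °C, 5% CO2; compound diluted from 100 mM DMSO stock into DMEM, added at 60–70% confluence.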

Series [12] has as its target T1, DNA topoisomerase 2-alpha. As to the kind of experiment: Inhibition of human topoisomerase 2 alpha-mediated decatenation of kDNA at 100 uM by agarose gel electrophoresis. A digest of the protocol:
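150 ng kDNA with 2–4 units purified human topo II and 100 μM compound in DMSO, buffer 0.5 M Tris-HCl pH 8, NaCl, MgCl2, DTT, BSA with ATP (stock buffer concentrations), 20 μL, 37 °C 30 min. Stopped with SDS, proteinase K 37 °C 15 min; 1% agarose in TAE with 0.5 μg/mL EtBr; bands quantified by densitometry; etoposide 100 μM as reference.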

Series [13] deals with T1, DNA topoisomerase 2-alpha. The series is described as follows: Inhibition of etoposide poisoning activity against human recombinant DNA topoisomerase 2alpha assessed as enhancement of in relaxation of supercoiled plasmid pBR322 DNA at 200 uM after 30 mins by agarose gel electrophoresis.
For series [14], the system named is HEK293. The series is described as follows: Cytotoxicity against human HEK293 cells assessed as cell survival at 12 uM after 48 hrs by MTT assay. It counts as functional. The conditions noted are these: HEK293, 48 h, read-out: Activity. A digest of the protocol: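 MTT survival of HEK 293 and Vero cells after 48 h with compound at graded concentrations. DMEM, 10% FBS, 37 °C, 5% CO2; dilutions in DMEM from 100 mM DMSO stock, added at 60–70% confluence. Mean ± SD of three independent experiments.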

In series [15] the test system is HEK293. The series is described as follows: Induction of cell cycle arrest in human HEK293 cells assessed as accumulation at G2/M phase at 25 uM after 48 hrs by propidium iodide staining-based FACS analysis (reference value: 7.5 +/- 1.0%). The class given is functional.
For another series, the system named is Vero. As to the kind of experiment: Cytotoxicity activity against african green monkey Vero assessed as cell survival at 12 uM after 48 hrs by MTT assay. It counts as cell-based. The note with it: chlorocebus sabaeus.
Series [16] has as its system HEK293. As to the kind of experiment: Anticlonogenic activity against human HEK293 cells after 48 hrs by crystal violet staining. The class given is functional. The conditions noted are these: HEK293, 48 h, read-out: LC50 (the source's name). A digest of the protocol: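 HEK 293 and Vero cells were grown in DMEM with 10% FBS and 1% penicillin/streptomycin at 37 °C in 5% CO₂. At 60–70% confluence they were exposed for 48 h to a range of concentrations, diluted in DMEM from 100 mM DMSO stocks. Colony survival is expressed as %. Values are mean ± SD of three independent experiments; LC₅₀ is the concentration killing half the cells.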

The test system of series [17] is HEK293. As to the kind of experiment: Induction of apoptosis in human HEK293 cells assessed as increase in Bax protein expression at 15 to 25 uM after 48 hrs by Western blot analysis. The class given is functional, cell-based. Summed up:
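Whole-cell extracts from HEK 293 cells after 48 h at graded concentrations, Western blotted for caspase-3, Bax, Bcl-XL and PARP (cleaved 86 kDa fragment); β-actin as loading control.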

Series [18] has as its system HEK293. The series is described as follows: Cytotoxicity against human HEK293 cells assessed as cell survival at 12 uM after 24 hrs by MTT assay. The class given is functional, cell-based. On the technique in general: Formazan colour is commonly taken as a measure of viable cells.
The subject of series [19] is HEK293. The series is described as follows: Induction of apoptosis in human HEK293 cells assessed as apoptotic cells at 25 uM after 48 hrs by propidium iodide staining-based FACS analysis (reference value: 4.88 +/- 0.8%). The class given is functional.
Series [20] concerns the target T1, DNA topoisomerase 2-alpha. As to the kind of experiment: Inhibition of human topoisomerase 2 alpha-mediated decatenation of kDNA by agarose gel electrophoresis. Summed up: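 kDNA decatenation by hTopoIIα run at 10 to 100 μM compound under the standard decatenation conditions (37 °C, 30 min, agarose gel, densitometry); IC50 taken from the concentration–inhibition plot.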

Series [21] has as its system HEK293. The series is described as follows: Induction of cell cycle arrest in human HEK293 cells assessed as accumulation at G1 phase at 25 uM after 48 hrs by propidium iodide staining-based FACS analysis (reference value: 61 +/- 0.9%). It counts as functional.
Series [22] deals with HEK293. As to the kind of experiment: Induction of cell cycle arrest in human HEK293 cells assessed as accumulation at G2/M phase at 35 uM after 48 hrs by propidium iodide staining-based FACS analysis (reference value: 7.5 +/- 1.0%). It counts as functional.

Active and inactive are the calls of the source. The rule behind the calls is not given here.

T1 sequence (P11388 whole entry): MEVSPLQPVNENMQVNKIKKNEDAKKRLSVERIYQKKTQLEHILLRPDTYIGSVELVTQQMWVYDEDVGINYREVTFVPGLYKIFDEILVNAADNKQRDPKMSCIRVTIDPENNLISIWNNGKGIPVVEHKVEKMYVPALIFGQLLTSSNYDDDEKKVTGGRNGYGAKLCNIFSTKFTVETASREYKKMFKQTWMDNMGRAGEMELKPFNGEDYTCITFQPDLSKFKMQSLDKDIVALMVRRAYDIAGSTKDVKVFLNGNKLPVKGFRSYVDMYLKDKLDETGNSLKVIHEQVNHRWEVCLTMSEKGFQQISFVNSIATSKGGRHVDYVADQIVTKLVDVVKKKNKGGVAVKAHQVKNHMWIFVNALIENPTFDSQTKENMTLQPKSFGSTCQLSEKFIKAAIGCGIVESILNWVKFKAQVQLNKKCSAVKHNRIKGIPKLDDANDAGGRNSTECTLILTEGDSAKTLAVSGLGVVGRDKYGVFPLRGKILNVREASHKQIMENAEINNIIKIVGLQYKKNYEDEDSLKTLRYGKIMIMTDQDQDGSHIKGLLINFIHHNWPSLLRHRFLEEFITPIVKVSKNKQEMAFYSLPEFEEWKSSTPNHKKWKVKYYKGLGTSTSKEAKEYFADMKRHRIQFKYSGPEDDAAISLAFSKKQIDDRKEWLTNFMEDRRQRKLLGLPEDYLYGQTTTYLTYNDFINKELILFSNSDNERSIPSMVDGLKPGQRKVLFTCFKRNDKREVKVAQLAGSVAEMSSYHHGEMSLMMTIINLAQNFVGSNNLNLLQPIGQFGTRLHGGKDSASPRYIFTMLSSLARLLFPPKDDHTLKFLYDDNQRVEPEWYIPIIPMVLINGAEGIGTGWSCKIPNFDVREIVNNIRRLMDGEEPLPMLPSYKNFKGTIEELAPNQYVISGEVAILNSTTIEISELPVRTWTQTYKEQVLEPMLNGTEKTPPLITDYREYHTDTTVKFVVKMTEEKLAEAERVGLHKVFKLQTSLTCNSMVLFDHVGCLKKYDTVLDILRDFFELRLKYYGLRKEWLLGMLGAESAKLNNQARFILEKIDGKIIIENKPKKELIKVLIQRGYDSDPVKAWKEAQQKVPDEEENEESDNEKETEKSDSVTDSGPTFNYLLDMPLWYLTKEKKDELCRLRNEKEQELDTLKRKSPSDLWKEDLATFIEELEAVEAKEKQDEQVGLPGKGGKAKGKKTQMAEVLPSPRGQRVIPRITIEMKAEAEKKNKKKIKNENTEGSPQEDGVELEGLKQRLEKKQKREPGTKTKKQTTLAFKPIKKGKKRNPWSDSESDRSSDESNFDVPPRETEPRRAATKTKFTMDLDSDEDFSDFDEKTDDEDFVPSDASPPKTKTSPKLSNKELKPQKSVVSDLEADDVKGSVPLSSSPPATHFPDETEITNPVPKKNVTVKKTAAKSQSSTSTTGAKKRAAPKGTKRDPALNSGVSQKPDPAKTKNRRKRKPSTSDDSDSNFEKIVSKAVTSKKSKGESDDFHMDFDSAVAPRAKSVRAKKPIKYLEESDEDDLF

Consider `CC(C)(C)Nc1c(-c2ccc(C(=O)O)cc2)nc2ccccn12`, for which the Activity with HEK293 [1] is 24.61%; in the series on HEK293 [2] it was 9.92%; with HEK293 [3] it was 14.16%; in the series on HEK293 [4] it was 10.07%; in the series on HEK293 [8], “Dose-dependent effect”; with HEK293 [10], 20%. Further, the Activity with HEK293 [15] is 8.93%; in the series with Vero it was “Non-toxic”; with HEK293 [19] it was 27.46%; in the series on HEK293 [21], 36.64%; with HEK293 [22], 5.56%. In addition, the inhibition entry in series [5] and in series [13] was “inactive” each time. The inhibition result in [6], in series [9] and in series [12] was “Active” in each case. Besides, the result in the series with HEK293 [7], in the series on HEK293 [17] and in the series on HEK293 [18] was Active. The inhibition result in the series with HEK293 [11] was “Dose-dependent effect”. Further, the viability at 12 µM in the series on HEK293 [14] is greater than 50%. Besides, the CC50 with HEK293 [16] was 30 µM. In series [20], half-maximal inhibition (IC50) was put at 52.7 µM.

These data come from ChEMBL document CHEMBL1914308, “N-fused imidazoles as novel anticancer agents that inhibit catalytic activity of topoisomerase IIα and induce apoptosis in G1/S phase” (J Med Chem, 2011).
